What was measured:
Homo sapiens [1] = organism: Homo sapiens; test: Inhibition of human telomerase at 5 uM after 2 hrs by TRAP assay
In short: (§1)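 Modified TRAP with TSG4 substrate primer (0.4 μM) and 50 μM dNTPs in TRAP buffer (pH 8.3, 1.5 mM MgCl2, 68 mM KCl, 0.05% Tween 20, 1 mM EGTA). The mix was heated 90 C 10 min, then iced. Drug was preincubated 2 h at 30 C. SKN-Be neuroblastoma cell extract was added for 30 min at 30 C, then phenol/chloroform extraction. PCR (30 cycles) used 32P-TSG4, CXext primer and Taq. Runs done at least three independent times.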

Homo sapiens [2] = organism: Homo sapiens; test: Inhibition of human telomerase at 2 uM after 2 hrs by TRAP assay; in short: as §1
Homo sapiens [3] = organism: Homo sapiens; test: Inhibition of human telomerase at 20 uM after 2 hrs by TRAP assay; in short: as §1
Homo sapiens [4] = organism: Homo sapiens; test: Inhibition of human telomerase at 10 uM after 2 hrs by TRAP assay; in short: as §1

Row | Compound | inhibition (Homo sapiens [1]) [%] | inhibition (Homo sapiens [2]) [%] | inhibition (Homo sapiens [3]) [%] | inhibition (Homo sapiens [4]) [%]
1 | CN(C)CCCNc1cc2c3c(ccc4c5ccc6c7c(ccc(c1c34)c75)C(=O)N(CCCN(C)C)C6=O)C(=O)N(CCCN(C)C)C2=O | 39 | 24 | 59 | 57
2 | CN(C)CCCNc1cc2c3c(ccc4c5c(NCCCN(C)C)cc6c7c(ccc(c1c34)c75)C(=O)N(CCCN(C)C)C6=O)C(=O)N(CCCN(C)C)C2=O | 41 | 8 | 54 | 54
3 | CN(C)CCCNc1cc2c3c(ccc4c5c(Br)cc6c7c(ccc(c1c34)c75)C(=O)N(CCCN(C)C)C6=O)C(=O)N(CCCN(C)C)C2=O | 49 | 18 | 59 | 55
4 | CN(C)CCCNc1cc2c3c(cc(NCCCN(C)C)c4c5ccc6c7c(ccc(c1c34)c75)C(=O)N(CCCN(C)C)C6=O)C(=O)N(CCCN(C)C)C2=O | 47 | 12 | 59 | 56
